Laboratory results from article PMC9122039 (Chembiochem : a European journal of chemical biology, 2022).
Where a SMILES comes first, the peptide text is derived from it. The star is where a group is joined. Cbz = O=C(OCc1ccccc1)*

How the values were obtained:
Assay type in all cases: cell-based
[1] = system: proteasome (β2 and β5 subunits) in HEK-293T cells; settings: then 3 at 500 nM 1 h; for increase of proteasome labeling over DMSO treated samples: modulator 25 μM 1 h; for effect of inhibitor on labeling by 3: inhibitor at two concentrations 1 h; for change of proteasome activity: modulator 5 μM 1 h
How it was run: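 HEK-293T cells pre-treated 1 h with the test compound (stimulators and inhibitors, each at two concentrations) or DMSO. BODIPY-epoxomicin probe then added at 500 nM for 1 h (2 h total). Proteasome bound by the probe is resolved by SDS-PAGE and in-gel fluorescence is scanned. β2 and β5 band signals are quantified and normalised to DMSO; error bars are standard deviation.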

[2] = system: proteasome in HEK-293T cells; test: Confocal microscopy with probe 3; settings: modulator 25 μM 1 h, then 3 at 500 nM 1 h, PBS wash
How it was run: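 HEK-293T cells on poly-D-lysine-coated glass coverslip chambers; test compound (proteasome stimulator or inhibitor) at 25 μM for 1 h, then BODIPY-epoxomicin probe at 500 nM for another hour. PBS wash removes extracellular or unbound probe. Controls: DMSO plus probe (basal activity) and DMSO without probe. Imaged by confocal in bright field and BodipyFL green channel, with overlay.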

[3] = system: proteasome in HEK-293T cells; test: Flow cytometry with probe 3; settings: modulator 1 h, then 3 for 1 h, rinsed with PBS
How it was run: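 HEK-293T cells get the test compound (stimulator or inhibitor) for 1 h. The BODIPY-epoxomicin probe is then added and incubated another hour. Cells are pelleted and rinsed with PBS to remove unreacted probe. Probe fluorescence is measured by flow cytometry against DMSO-treated samples.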

Molecule | increase of proteasome labeling over DMSO treated samples [1] | change of intracellular fluorescent signal of 3 (confocal microscopy) [2] | effect of inhibitor on labeling by 3 [1] | change of fluorescent signal of 3 over DMSO treated samples (flow cytometry) [3] | change of proteasome activity [1]
CCCCC/C=C\C/C=C\C/C=C\C/C=C\CCCC(=O)Nc1ccc(O)cc1 [AM-404] | at least 40% |  |  |  | 
CC(C)C[C@@H](C=O)NC(=O)[C@H](CC(C)C)NC(=O)[C@H](CC(C)C)NC(=O)OCc1ccccc1 [MG-132] (Cbz-Leu-Leu-Leu-aldehyde) |  | significantly decreased the signal | prevented the binding of (3) | decrease | 
Clc1ccc(COC(Cn2ccnc2)c2ccc(Cl)cc2Cl)c(Cl)c1 (stereo not drawn) [MO, Miconazole] | at least 40% | remarkable increase in fluorescent signal |  | increase | significant increase in activity
CN1CCN(CCCN2c3ccccc3Sc3ccc(C(F)(F)F)cc32)CC1 [TFP, trifluoperazine] | at least 40% |  |  | increase | significant increase in activity
epoxomicin |  |  | prevented the binding of (3) |  | 
